Assay results from ChEMBL document CHEMBL1135836, “Cyclodextrin-derived host molecules as reversal agents for the neuromuscular blocker rocuronium bromide: synthesis and structure-activity relationships” (J Med Chem, 2002).
pEC50: −log10 of the molar value.

Experiments:
Assay type in all cases: functional
Mus musculus [1] = species on record: Mus musculus; test: In vitro reversal activity versus ~90% block by rocuronium in isolated mouse hemidiaphragm, expressed as % of maximum reversal at 3.6 uM conc.
Felis catus [2] = test: Percentage of maximum change of heart rate in anesthetized cat at 1.4umol/kg, by bolus injection
Summary of the method: (§1)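 Anaesthetized cats, left for 1 h after surgery to stabilize. Tibialis anterior twitch was evoked via the sciatic nerve with supramaximal 0.25 ms pulses at 0.1 Hz. Rocuronium in phosphate buffer (pH 4) was infused continuously (10.24 ± 1.31 nmol kg-1 min-1). Increasing doses of agent in saline were then given as iv boluses while mean arterial blood pressure and heart rate were recorded; means of three independent experiments.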

Felis catus [3] = test: Percentage of maximum change of heart rate in anesthetized cat at 0.4umol/kg, by bolus injection; summary of the method: as §1
Felis catus [4] = test: Percentage of maximum change in blood pressure in anesthetized cat dosed at 0.8 umol/kg (by bolus injection); summary of the method: as §1
Felis catus [5] = test: % of maximum change of increase in contraction of nictitating membrane in anesthetized cat at 0.4umol/kg, by bolus injection
Felis catus [6] = test: Percentage of maximum change of heart rate in anesthetized cat at 0.8umol/kg, by bolus injection; summary of the method: as §1
Felis catus [7] = test: % of maximum change of decrease in HR by vagal stimulation in anesthetized cat at 0.4umol/kg, by bolus injection
Felis catus [8] = test: Percentage of maximum change of heart rate in anesthetized cat at 1.2umol/kg, by bolus injection; summary of the method: as §1
Felis catus [9] = test: Percentage of maximum change of heart rate in anesthetized cat at 0.6umol/kg, by bolus injection; summary of the method: as §1
Felis catus [10] = test: % of maximum change of increase in contraction of nictitating membrane in anesthetized cat at 1.0umol/kg, by bolus injection
Felis catus [11] = test: % of maximum change of increase in contraction of nictitating membrane in anesthetized cat at 0.6umol/kg, by bolus injection
Felis catus [12] = test: % of maximum change of decrease in HR by vagal stimulation in anesthetized cat at 1.0umol/kg, by bolus injection
Felis catus [13] = test: Percentage of maximum change of heart rate in anesthetized cat at 1.6umol/kg, by bolus injection; summary of the method: as §1
Felis catus [14] = test: % of maximum change of decrease in HR by vagal stimulation in anesthetized cat at 1.4umol/kg, by bolus injection
Felis catus [15] = test: % of maximum change of increase in contraction of nictitating membrane in anesthetized cat at 0.8umol/kg, by bolus injection
Felis catus [16] = test: % of maximum change of increase in contraction of nictitating membrane in anesthetized cat at 1.6umol/kg, by bolus injection
Felis catus [17] = test: % of maximum change of decrease in HR by vagal stimulation in anesthetized cat at 0.6umol/kg, by bolus injection
Cavia porcellus [18] = test: In vivo reversal activity versus ~90% block by rocuronium in guinea pig
Summary of the method: (§2)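 Male Dunkin-Hartley guinea pigs (600-900 g), anaesthetized ip with pentobarbitone 10 mg/kg plus urethane 1000 mg/kg, tracheotomized and ventilated. Continuous iv rocuronium infusion (~10 nmol kg-1 min-1) was raised to a steady 85-90% block. Increasing iv doses of agent were given cumulatively. ED50 = 50% recovery versus preblock twitch, by regression. Mean ± SEM of at least two experiments, or one.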

Felis catus [19] = test: % of maximum change of decrease in HR by vagal stimulation in anesthetized cat at 1.2umol/kg, by bolus injection
Felis catus [20] = test: Percentage of maximum change of heart rate in anesthetized cat at 1.8umol/kg, by bolus injection; summary of the method: as §1
Felis catus [21] = test: Percentage of maximum change in blood pressure in anesthetized cat dosed at 1.4 umol/kg (by bolus injection); summary of the method: as §1
Felis catus [22] = test: Percentage of maximum change in blood pressure in anesthetized cat dosed at 1.0 umol/kg (by bolus injection); summary of the method: as §1
Felis catus [23] = test: Percentage of maximum change in blood pressure in anesthetized cat dosed at 0.2 umol/kg (by bolus injection); summary of the method: as §1
Felis catus [24] = test: % of maximum change of decrease in HR by vagal stimulation in anesthetized cat at 0.8umol/kg, by bolus injection
Felis catus [25] = test: % of maximum change of increase in contraction of nictitating membrane in anesthetized cat at 0.2umol/kg, by bolus injection
Mus musculus [26] = species on record: Mus musculus; test: In vitro reversal activity versus ~90% block by rocuronium in isolated mouse hemidiaphragm, expressed as effective conc.
Felis catus [27] = test: Percentage of maximum change in blood pressure in anesthetized cat dosed at 0.6 umol/kg (by bolus injection); summary of the method: as §1
Felis catus [28] = test: % of maximum change of decrease in HR by vagal stimulation in anesthetized cat at 0.2umol/kg, by bolus injection
Felis catus [29] = test: Percentage of maximum change of heart rate in anesthetized cat at 1.0umol/kg, by bolus injection; summary of the method: as §1
Felis catus [30] = test: Percentage of maximum change in blood pressure in anesthetized cat dosed at 1.6 umol/kg (by bolus injection); summary of the method: as §1
Felis catus [31] = test: % of maximum change of increase in contraction of nictitating membrane in anesthetized cat at 1.8umol/kg, by bolus injection
Felis catus [32] = test: Percentage of maximum change in blood pressure in anesthetized cat dosed at 1.8 umol/kg (by bolus injection); summary of the method: as §1
Felis catus [33] = test: Percentage of maximum change in blood pressure in anesthetized cat dosed at 0.4 umol/kg (by bolus injection); summary of the method: as §1
Cavia porcellus [34] = test: In vivo reversal activity versus ~90% block by rocuronium in guinea pig, expressed as % of maximum reversal at 0.3 umol/kg conc.; summary of the method: as §2
Felis catus [35] = test: Percentage of maximum change of heart rate in anesthetized cat at 0.2umol/kg, by bolus injection; summary of the method: as §1
Felis catus [36] = test: % of maximum change of decrease in HR by vagal stimulation in anesthetized cat at 1.6umol/kg, by bolus injection
Felis catus [37] = test: % of maximum change of decrease in HR by vagal stimulation in anesthetized cat at 1.8umol/kg, by bolus injection
Felis catus [38] = test: Percentage of maximum change in blood pressure in anesthetized cat dosed at 1.2 umol/kg (by bolus injection); summary of the method: as §1
Felis catus [39] = test: % of maximum change of increase in contraction of nictitating membrane in anesthetized cat at 1.2umol/kg, by bolus injection
Felis catus [40] = test: % of maximum change of increase in contraction of nictitating membrane in anesthetized cat at 1.4umol/kg, by bolus injection
Mus musculus [41] = species on record: Mus musculus; test: In vitro reversal activity versus ~90% block by rocuronium in isolated mouse hemidiaphragm, expressed as % of maximum reversal at 14.4 uM conc.
Cavia porcellus [42] = test: In vivo reversal activity versus ~90% block by rocuronium in guinea pig, expressed as % of maximum reversal at 7.3 umol/kg conc.
Summary of the method: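 Male Dunkin-Hartley guinea pigs (600-900 g) anaesthetized ip with pentobarbitone 10 mg/kg plus urethane 1000 mg/kg, tracheotomized and artificially ventilated. Continuous iv rocuronium bromide infusion (~10 nmol kg-1 min-1) raised until steady-state twitch block of 85-90%. Increasing single iv doses of reversal agent given by a separate catheter. Max reversal is peak twitch recovery versus preblock height at highest dose tested; means ± SEM, n ≥ 2 or single experiment.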

Q: With O=C([O-])CCSCC1O[C@@H]2O[C@@H]3C(CSCCC(=O)[O-])O[C@H](O[C@@H]4C(CSCCC(=O)[O-])O[C@H](O[C@@H]5C(CSCCC(=O)[O-])O[C@H](O[C@@H]6C(CSCCC(=O)[O-])O[C@H](O[C@@H]7C(CSCCC(=O)[O-])O[C@H](O[C@@H]8C(CSCCC(=O)[O-])O[C@H](O[C@@H]9C(CSCCC(=O)[O-])O[C@H](O[C@H]1C(O)C2O)C(O)C9O)C(O)C8O)C(O)C7O)C(O)C6O)C(O)C5O)C(O)C4O)C(O)C3O.[Na+].[Na+].[Na+].[Na+].[Na+].[Na+].[Na+].[Na+] (some centres undefined) as the compound, how does the Max reversal (Mus musculus [1]) read?
A: 95.1%

Q: What about the HR (Felis catus [2]) of the same compound?
A: -3.7 beats min-1

Q: What about the HR (Felis catus [3]) of the same compound?
A: -5.5 beats min-1

Q: And the BP (Felis catus [4])?
A: -3.3 mmHg

Q: What about the Max change (Felis catus [5]) of the same compound?
A: 0%

Q: What about the HR (Felis catus [6]) of the same compound?
A: -6.3 beats min-1

Q: What about the Decrease (Felis catus [7]) of the same compound?
A: -6.7%

Q: And the HR (Felis catus [8])?
A: -4 beats min-1

Q: What about the HR (Felis catus [9]) of the same compound?
A: -7.5 beats min-1

Q: What about the Max change (Felis catus [10]) of the same compound?
A: 8.7%

Q: And the Max change (Felis catus [11])?
A: 0%

Q: And the Decrease (Felis catus [12])?
A: 0%

Q: What about the HR (Felis catus [13]) of the same compound?
A: -6.9 beats min-1

Q: What about the Decrease (Felis catus [14]) of the same compound?
A: 0.7%

Q: And the Max change (Felis catus [15])?
A: 3.7%

Q: What about the Max change (Felis catus [16]) of the same compound?
A: 3.7%

Q: And the Decrease (Felis catus [17])?
A: -6.7%

Q: What about the ED50 (Cavia porcellus [18]) of the same compound?
A: 0.03 µmol/kg

Q: What about the Decrease (Felis catus [19]) of the same compound?
A: 0%

Q: And the HR (Felis catus [20])?
A: -14.3 beats min-1

Q: And the BP (Felis catus [21])?
A: -3.3 mmHg

Q: And the BP (Felis catus [22])?
A: -3.2 mmHg

Q: What about the BP (Felis catus [23]) of the same compound?
A: -7.3 mmHg

Q: And the Decrease (Felis catus [24])?
A: 2.2%

Q: And the Max change (Felis catus [25])?
A: 0%

Q: And the pEC50 (Mus musculus [26])?
A: 5.92

Q: What about the BP (Felis catus [27]) of the same compound?
A: 3.5 mmHg

Q: What about the Decrease (Felis catus [28]) of the same compound?
A: -2.9%

Q: What about the HR (Felis catus [29]) of the same compound?
A: -3.4 beats min-1

Q: And the BP (Felis catus [30])?
A: -5 mmHg

Q: What about the Max change (Felis catus [31]) of the same compound?
A: 12.5%

Q: And the BP (Felis catus [32])?
A: -5 mmHg

Q: And the BP (Felis catus [33])?
A: -6.5 mmHg

Q: And the Max reversal (Cavia porcellus [34])?
A: 92.5%

Q: And the HR (Felis catus [35])?
A: -4.1%

Q: What about the Decrease (Felis catus [36]) of the same compound?
A: 0%

Q: And the Decrease (Felis catus [37])?
A: 11%

Q: And the BP (Felis catus [38])?
A: -3.3 mmHg

Q: And the Max change (Felis catus [39])?
A: 3.7%

Q: And the Max change (Felis catus [40])?
A: 3.7%

Q: What does the source list for CNC(=O)CSCC1O[C@@H]2O[C@@H]3C(CSCC(=O)NC)O[C@H](O[C@@H]4C(CSCC(=O)NC)O[C@H](O[C@@H]5C(CSCC(=O)NC)O[C@H](O[C@@H]6C(CSCC(=O)NC)O[C@H](O[C@@H]7C(CSCC(=O)NC)O[C@H](O[C@@H]8C(CSCC(=O)NC)O[C@H](O[C@@H]9C(CSCC(=O)NC)O[C@H](O[C@H]1C(O)C2O)C(O)C9O)C(O)C8O)C(O)C7O)C(O)C6O)C(O)C5O)C(O)C4O)C(O)C3O (some centres undefined)?
A: Max reversal (Mus musculus [41]): 79.6%; ED50 (Cavia porcellus [18]): 1.54 µmol/kg; pEC50 (Mus musculus [26]): 5.19; Max reversal (Cavia porcellus [42]): 102.2%
